The target of data set [1] is Sodium-dependent noradrenaline transporter (Homo sapiens, UniProt P23975). The data set can be described thus: Inhibition of norepinephrine reuptake at human NET expressed in MDCK cells at 100 nM.
For data set [2], the system named is Mus musculus. The data set can be described thus: Analgesic activity in mouse assessed as reduction of acetic acid-induced writhing at 30 mg/kg.
Data set [3] is described as follows: AUC (0 to infinity) in rat at 10 mg/kg, po. Type of data set: ADME, organism-based. The arrangement: dose 10 mg/kg, route oral, time infinity. Conditions: plasma.
The nature of data set [4]: Cmax in rat at 10 mg/kg, iv. Type of data set: ADME, organism-based. Further details: dose 10 mg/kg, route intravenous. Conditions: in vivo.
A further data set deals with Cytochrome P450 2D6 (Homo sapiens, UniProt P10635). Put plainly: Inhibition of CYP2D6. The data set is classed as ADME.
In data set [5] the test system is Mus musculus. The data set can be described thus: Antidepressant activity in mouse assessed as reduction of mobility time at 3 mg/kg, po by tail suspension test. Type of data set: functional. Further details: scale not given: the % may be the effect or the level left. In outline: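 Mouse tail suspension test run as an oral dose–response. Read-out is percent reduction of immobility time; minimal effective dose taken at p<0.05.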

Data set [6] addresses T1, Muscarinic acetylcholine receptor M1 (Homo sapiens) (UniProt P11229).
T1 sequence (whole entry): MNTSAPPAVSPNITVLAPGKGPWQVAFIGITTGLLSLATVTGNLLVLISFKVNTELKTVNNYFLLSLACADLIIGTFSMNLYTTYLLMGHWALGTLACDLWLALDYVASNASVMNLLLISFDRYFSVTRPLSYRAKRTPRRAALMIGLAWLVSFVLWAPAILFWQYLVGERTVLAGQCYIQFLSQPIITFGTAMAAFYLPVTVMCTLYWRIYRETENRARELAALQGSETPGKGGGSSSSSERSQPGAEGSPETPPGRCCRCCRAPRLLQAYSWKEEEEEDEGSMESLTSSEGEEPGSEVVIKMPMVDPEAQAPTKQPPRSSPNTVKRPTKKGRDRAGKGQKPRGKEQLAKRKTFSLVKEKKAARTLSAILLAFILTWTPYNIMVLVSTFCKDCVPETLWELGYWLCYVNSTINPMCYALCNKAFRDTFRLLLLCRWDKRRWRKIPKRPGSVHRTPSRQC
Put plainly: Inhibition of muscarinic M1 receptor at 10 uM.

Data set [7] is described as follows: Half life in rat liver microsomes. Type of data set: ADME, Microsome. In outline: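 Metabolic stability in human or rat liver microsomes. Half-lives measurable up to 60 min.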
For orientation: Liver microsomes are a subcellular fraction often used to study metabolism.

In data set [8] the test system is Mus musculus. The data set can be described thus: Antidepressant activity in mouse assessed as change in locomotion at 30 mg/kg, po. Type of data set: functional.
Data set [9] is described as follows: Half life in rat at 10 mg/kg, iv. Type of data set: ADME, organism-based. Further details: dose 10 mg/kg, route intravenous. Conditions: in vivo.
Data set [10] in a line: Volume of distribution at steady state in rat at 10 mg/kg, iv. Conditions: in vivo, read-out: Vdss. Further details: dose 10 mg/kg, route intravenous. Type of data set: ADME, organism-based.
The nature of data set [11]: AUC (0 to infinity) in rat at 10 mg/kg, iv. Type of data set: ADME, organism-based. Further details: time infinity, dose 10 mg/kg, route intravenous. Conditions: plasma.
Data set [12] concerns Mus musculus. Put plainly: Anxiolytic activity in mouse assessed as inhibition of marble buried at 30 mg/kg, ip by marble burying test. The data set is classed as functional. To be noted: route intraperitoneal.
A short description of data set [13]: AUC in rat at 10 mg/kg, po. Type of data set: ADME, organism-based. Further details: dose 10 mg/kg, route oral. Conditions: plasma.
Data set [14] in a line: Inhibition of alpha1 adrenergic receptor at 10 uM.
The target of data set [15] is Sodium-dependent serotonin transporter (Homo sapiens, UniProt P31645). Put plainly: Inhibition of serotonin reuptake at human SERT expressed in HEK293 cells at 100 nM.

Each structure is given as a SMILES string.

In general, inhibition refers to how much of the control response was suppressed. The term inhibition in vivo denotes how much of the control response was suppressed. What is called AUC(0-inf) is total exposure, with the tail of the curve extrapolated. The term Cmax denotes the maximum level reached in the sampled fluid or tissue. What is called IC50 is the midpoint of a concentration-inhibition curve. The half-life is the time needed for the level to fall by half in the phase considered. One may read the AUC as the area under the concentration-time curve, a measure of exposure.

Cytochrome P450 2D6, sequence (P10635 whole entry): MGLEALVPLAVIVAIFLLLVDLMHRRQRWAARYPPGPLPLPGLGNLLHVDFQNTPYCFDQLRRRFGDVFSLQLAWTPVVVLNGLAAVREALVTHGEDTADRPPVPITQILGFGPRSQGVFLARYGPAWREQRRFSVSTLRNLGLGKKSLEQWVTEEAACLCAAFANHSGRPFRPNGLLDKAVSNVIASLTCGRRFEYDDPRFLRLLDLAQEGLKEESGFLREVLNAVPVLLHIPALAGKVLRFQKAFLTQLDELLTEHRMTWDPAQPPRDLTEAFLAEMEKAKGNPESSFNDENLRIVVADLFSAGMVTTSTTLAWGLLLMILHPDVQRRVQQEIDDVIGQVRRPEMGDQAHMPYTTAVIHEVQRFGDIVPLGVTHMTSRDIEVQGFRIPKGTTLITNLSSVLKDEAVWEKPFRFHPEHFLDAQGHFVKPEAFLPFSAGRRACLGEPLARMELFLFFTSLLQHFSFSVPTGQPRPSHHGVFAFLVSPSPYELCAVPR
Sodium-dependent serotonin transporter, sequence (P31645 whole entry, looked up): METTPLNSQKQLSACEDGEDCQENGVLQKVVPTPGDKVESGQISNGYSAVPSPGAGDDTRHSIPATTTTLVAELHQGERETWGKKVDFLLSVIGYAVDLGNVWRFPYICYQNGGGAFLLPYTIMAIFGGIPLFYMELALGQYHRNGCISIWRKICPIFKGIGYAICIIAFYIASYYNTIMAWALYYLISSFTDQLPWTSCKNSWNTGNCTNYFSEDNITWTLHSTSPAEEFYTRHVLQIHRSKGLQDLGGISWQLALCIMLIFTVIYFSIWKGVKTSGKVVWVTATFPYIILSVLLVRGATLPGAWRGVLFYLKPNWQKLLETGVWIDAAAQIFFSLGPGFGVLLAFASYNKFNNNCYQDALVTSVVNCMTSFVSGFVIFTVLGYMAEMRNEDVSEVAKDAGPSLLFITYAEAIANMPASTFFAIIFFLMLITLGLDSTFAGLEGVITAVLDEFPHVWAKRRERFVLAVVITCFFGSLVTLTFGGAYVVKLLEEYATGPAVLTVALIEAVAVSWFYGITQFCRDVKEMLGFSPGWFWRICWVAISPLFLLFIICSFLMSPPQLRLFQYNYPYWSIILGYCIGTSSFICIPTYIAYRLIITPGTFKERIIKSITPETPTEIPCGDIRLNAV
Sodium-dependent noradrenaline transporter, sequence (P23975 whole entry): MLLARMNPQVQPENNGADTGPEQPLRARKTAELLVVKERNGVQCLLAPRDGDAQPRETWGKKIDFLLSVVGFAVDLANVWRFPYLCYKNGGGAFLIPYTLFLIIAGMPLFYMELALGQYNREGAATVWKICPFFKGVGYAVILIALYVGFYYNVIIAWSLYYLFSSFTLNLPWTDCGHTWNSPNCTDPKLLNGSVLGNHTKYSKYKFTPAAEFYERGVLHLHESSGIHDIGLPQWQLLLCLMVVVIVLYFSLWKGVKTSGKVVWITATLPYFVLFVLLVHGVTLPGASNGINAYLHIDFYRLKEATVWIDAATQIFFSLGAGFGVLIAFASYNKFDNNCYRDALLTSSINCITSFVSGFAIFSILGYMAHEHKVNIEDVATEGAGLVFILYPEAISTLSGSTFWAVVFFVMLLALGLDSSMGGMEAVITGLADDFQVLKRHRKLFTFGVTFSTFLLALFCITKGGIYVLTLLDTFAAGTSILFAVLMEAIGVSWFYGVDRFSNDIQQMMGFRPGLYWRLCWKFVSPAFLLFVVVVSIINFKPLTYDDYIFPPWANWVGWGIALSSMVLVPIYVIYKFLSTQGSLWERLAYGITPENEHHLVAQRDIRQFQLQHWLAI

`CNCC[C@@H](c1ccc(Cl)c(Cl)c1)n1nnc(C)n1`: the inhibition is 84% in data set [1], < 20% in [6], < 20% in data set [14] and 43% in data set [15]. Moreover, the inhibition in vivo at 30 mg/kg in the data set on Mus musculus [2] and in the data set on Mus musculus [12] was 94.4% each time. Besides, the AUC(0-inf) was 1790 ng·h/mL in data set [3] and 4150 ng·h/mL in [11]. In [4], this compound yielded a Cmax of 3830 ng/mL. The compound further yielded an IC50 against Cytochrome P450 2D6 of 6.9 µM. For the same compound, the Activity came out at 59.6% with Mus musculus [5] and 92% in the data set with Mus musculus [8]. The figures for the half-life in [7] and in data set [9] were 0.933 h and 3.12 h, respectively. The Vd in data set [10] turned out to be 6.8 L/kg. The AUC in data set [13] turned out to be 1280 ng·h/mL.

(Values after ChEMBL document CHEMBL1221386, “Synthesis and pharmacological evaluation of 3-aryl-3-azolylpropan-1-amines as selective triple serotonin/norepinephrine/dopamine reuptake inhibitors” (Bioorg Med Chem Lett, 2010).)
